Legend:
[1] = biological target: T1, 3-beta-hydroxysteroid-Delta(8),Delta(7)-isomerase (Cavia porcellus, UniProt Q60490); test: Displacement of [3H](-)-(S)-emopamil from EBP in guinea pig liver membrane; format: cell membranes
T1 sequence (Q60490 whole entry): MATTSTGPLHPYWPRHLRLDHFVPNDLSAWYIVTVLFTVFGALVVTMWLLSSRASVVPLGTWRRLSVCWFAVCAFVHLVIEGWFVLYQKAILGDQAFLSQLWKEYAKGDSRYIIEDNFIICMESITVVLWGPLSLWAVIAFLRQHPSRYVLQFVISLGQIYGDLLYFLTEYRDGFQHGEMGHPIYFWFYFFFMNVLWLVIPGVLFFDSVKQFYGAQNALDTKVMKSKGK
In short: (§1)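 Radioligand displacement run by previously published methods, EBP per Moebius and σ1/σ2 per Matsumoto. Tissues from male Dunkin guinea pigs and Wistar Hannover rats (250–300 g). IC50 from six to nine drug concentrations in two or three experiments, samples in duplicate.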

[2] = biological target: Sigma non-opioid intracellular receptor 1 (Cavia porcellus, UniProt Q60492); test: Displacement of [3H](+)-pentazocine from sigma 1 receptor in guinea pig brain membrane without cerebellum; format: cell membranes; in short: as §1
[3] = Displacement of [3H]-DTG from sigma 2-type opioid receptor in rat liver membrane in presence of (+)-pentazocine; format: cell membranes; in short: as §1
Cavia porcellus = species on record: Cavia porcellus; test: Selectivity ratio of Ki for sigma 1 receptor in guinea pig brain membrane without cerebellum to Ki for EBP in guinea pig liver membrane; format: cell membranes
[4] = Selectivity ratio of Ki for sigma 2 receptor in rat liver membrane to Ki for EBP in guinea pig liver membrane; format: cell membranes
PC-3 [5] = test: Cytotoxicity against human PC3 cells assessed as LDH release at 100 uM after 24 hrs relative to untreated control; format: functional
In short: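 PC-3 cells exposed to test compound for 24 h at 37 °C, 5% CO2. LDH release into the medium was measured fluorimetrically (ex 560/em 590 nm) after 10 min with substrate mix at room temperature, then stop solution. Total LDH taken from lysed untreated wells. % cytotoxicity = 100 × (treated medium LDH − background)/(total LDH − background).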

PC-3 [6] = test: Antiproliferative activity against human PC3 cells expressing EBP after 48 hrs by MTT assay; format: functional, cell-based
In short: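 MTT read-out at 48 h in PC-3 cells grown in RPMI 1640 with 10% FBS, 2 mM glutamine, penicillin/streptomycin, 37 °C, 5% CO2. 10 000 cells/well seeded day 1, drugs added day 2 over 1–100 µM (150 or 300 µM for some references). Solvent controls included. MTT 0.5 mg/mL for 3 h, formazan dissolved in DMSO, absorbance at 570 and 630 nm.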

[7] = biological target: T2, 5-hydroxytryptamine receptor 1A (Rattus norvegicus, UniProt P19327); test: Displacement of [3H]8OH-DPAT from 5HT1A receptor in rat hippocampal membrane; format: cell membranes, Hippocampus
T2 sequence (P19327 whole entry): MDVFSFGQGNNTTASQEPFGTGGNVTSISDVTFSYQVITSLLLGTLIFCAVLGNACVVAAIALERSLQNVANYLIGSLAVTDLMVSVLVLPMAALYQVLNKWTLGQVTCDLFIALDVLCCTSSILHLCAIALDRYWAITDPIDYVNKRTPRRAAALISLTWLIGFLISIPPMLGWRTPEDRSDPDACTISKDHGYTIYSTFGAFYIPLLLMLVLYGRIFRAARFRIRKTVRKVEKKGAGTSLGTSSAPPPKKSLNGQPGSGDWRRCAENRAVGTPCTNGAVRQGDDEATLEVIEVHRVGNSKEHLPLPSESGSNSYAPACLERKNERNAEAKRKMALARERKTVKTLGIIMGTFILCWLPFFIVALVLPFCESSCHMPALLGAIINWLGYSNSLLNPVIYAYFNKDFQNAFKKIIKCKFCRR

D(2) dopamine receptor = D(2) dopamine receptor (Rattus norvegicus, UniProt P61169); test: Displacement of [3H]spiroperidol from dopamine D2 receptor in rat striatal membrane; format: cell membranes, Striatum
[8] = biological target: T3, Adrenergic receptor alpha-1 (Rattus norvegicus, UniProt P15823+P23944+P43140); test: Displacement of [3H]prazosin from adrenergic alpha1 receptor in rat cortical membrane; format: cell membranes
T3 sequence (P15823 whole entry): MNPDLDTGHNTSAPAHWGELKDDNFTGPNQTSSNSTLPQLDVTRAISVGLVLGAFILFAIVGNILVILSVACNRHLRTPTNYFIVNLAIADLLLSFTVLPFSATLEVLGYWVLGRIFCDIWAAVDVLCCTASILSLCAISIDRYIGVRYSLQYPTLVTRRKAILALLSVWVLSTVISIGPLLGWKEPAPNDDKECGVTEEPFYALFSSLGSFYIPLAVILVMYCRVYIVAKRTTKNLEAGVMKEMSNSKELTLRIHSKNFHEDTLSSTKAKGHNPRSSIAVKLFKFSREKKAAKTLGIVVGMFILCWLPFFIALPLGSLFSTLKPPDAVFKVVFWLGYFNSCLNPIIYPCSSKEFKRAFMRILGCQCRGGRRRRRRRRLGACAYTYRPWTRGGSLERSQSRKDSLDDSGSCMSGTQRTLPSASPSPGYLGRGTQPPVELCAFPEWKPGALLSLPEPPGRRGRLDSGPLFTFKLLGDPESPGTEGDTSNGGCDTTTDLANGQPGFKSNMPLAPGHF
T3 sequence (P23944 whole entry): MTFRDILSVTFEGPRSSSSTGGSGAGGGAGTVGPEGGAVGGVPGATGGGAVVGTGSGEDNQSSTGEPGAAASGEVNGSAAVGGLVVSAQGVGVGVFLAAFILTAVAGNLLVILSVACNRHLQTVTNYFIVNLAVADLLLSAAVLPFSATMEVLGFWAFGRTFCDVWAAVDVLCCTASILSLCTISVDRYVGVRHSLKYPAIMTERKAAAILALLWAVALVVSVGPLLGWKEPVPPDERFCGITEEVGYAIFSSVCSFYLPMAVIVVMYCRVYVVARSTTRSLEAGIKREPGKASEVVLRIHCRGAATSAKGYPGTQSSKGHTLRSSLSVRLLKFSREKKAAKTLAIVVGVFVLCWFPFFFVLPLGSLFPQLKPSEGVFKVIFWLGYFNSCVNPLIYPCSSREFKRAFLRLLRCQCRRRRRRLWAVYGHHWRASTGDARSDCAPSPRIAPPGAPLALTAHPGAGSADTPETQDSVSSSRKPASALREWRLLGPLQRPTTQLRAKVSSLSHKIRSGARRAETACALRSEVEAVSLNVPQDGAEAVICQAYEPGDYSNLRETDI
T3 sequence (P43140 whole entry): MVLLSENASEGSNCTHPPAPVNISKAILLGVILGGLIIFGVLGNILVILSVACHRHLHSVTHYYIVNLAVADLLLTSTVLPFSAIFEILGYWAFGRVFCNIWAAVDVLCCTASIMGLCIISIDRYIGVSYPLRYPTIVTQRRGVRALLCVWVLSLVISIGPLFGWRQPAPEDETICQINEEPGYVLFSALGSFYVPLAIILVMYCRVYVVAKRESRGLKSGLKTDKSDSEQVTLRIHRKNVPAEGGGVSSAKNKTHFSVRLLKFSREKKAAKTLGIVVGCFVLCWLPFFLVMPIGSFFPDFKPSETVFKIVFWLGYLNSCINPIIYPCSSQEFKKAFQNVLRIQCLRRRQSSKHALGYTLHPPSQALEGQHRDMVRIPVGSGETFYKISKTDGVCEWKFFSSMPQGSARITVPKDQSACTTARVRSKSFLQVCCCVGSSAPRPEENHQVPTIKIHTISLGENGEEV

Sequence of Sigma non-opioid intracellular receptor 1 (Q60492 whole entry): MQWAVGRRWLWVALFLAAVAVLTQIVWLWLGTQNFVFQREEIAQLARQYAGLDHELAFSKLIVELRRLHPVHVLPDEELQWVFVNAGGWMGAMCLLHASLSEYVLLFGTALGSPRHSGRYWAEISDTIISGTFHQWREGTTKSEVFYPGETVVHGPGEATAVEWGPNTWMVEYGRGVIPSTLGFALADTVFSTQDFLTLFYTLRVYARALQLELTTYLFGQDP
Sequence of D(2) dopamine receptor (P61169 whole entry): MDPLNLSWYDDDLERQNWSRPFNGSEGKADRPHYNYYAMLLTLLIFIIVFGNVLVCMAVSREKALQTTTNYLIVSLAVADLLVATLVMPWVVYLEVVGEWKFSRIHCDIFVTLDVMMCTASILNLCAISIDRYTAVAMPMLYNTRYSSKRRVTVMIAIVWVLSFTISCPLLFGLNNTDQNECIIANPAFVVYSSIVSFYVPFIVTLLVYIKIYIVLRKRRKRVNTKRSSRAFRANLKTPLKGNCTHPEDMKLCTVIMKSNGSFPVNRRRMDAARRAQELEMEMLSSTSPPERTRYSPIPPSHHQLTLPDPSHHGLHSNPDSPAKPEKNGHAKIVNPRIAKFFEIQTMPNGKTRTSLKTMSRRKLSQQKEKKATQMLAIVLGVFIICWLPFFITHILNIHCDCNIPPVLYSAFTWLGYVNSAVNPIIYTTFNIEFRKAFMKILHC

Row | Structure (SMILES) | Ki [1] | Ki [2] | Ki [3] | Ratio Ki (Cavia porcellus) | Ratio Ki [4] | Activity (PC-3 [5]) | EC50 (PC-3 [6]) | Ki [7] | Ki (D(2) dopamine receptor) | Ki [8]
1 | Fc1cccc(F)c1[C@H]1CC[C@H](N2CCN(c3ccccn3)CC2)CC1 | 106 nM | 190 nM | 138 nM | 1.8 | 1.2 | <10% | – | – | – | –
2 | Clc1ccccc1[C@H]1CC[C@H](N2CCN(c3ccccn3)CC2)CC1 | 7.21 nM | 190 nM | 29.1 nM | 26 | 4 | <10% | – | – | – | –
3 | COc1cccc([C@H]2CC[C@H](N3CCN(c4ccccn4)CC3)CC2)c1 | 16.2 nM | 24.8 nM | 21.9 nM | – | 2 | <10% | 23000 nM | – | – | –
4 | COc1ccc([C@H]2CC[C@H](N3CCN(c4ccccn4)CC3)CC2)cc1 | 71.6 nM | 291 nM | 222 nM | 4 | 3 | <10% | – | – | – | –
5 | CCCN(CCC)CCc1ccc(OC)c(OCCc2ccccc2)c1 | – | – | 212 nM | – | – | <10% | 47000 nM | – | – | –
6 | COc1ccccc1[C@H]1CC[C@H](N2CCN(c3ccccn3)CC2)CC1 | 13.5 nM | 2.86 nM | 30 nM | – | 1.3 | <10% | – | – | – | –
7 | COc1cccc(OC)c1[C@H]1CC[C@@H](N2CCN(c3ccccn3)CC2)CC1 | 4.95 nM | > 6000 nM | 687 nM | > 1210 | 138 | <10% | 12900 nM | – | – | –
8 | COc1cccc(C2=CCC(N3CCN(c4ccccn4)CC3)CC2)c1 (stereo unspecified) | 2640 nM | 220 nM | – | – | – | <10% | – | – | – | –
9 | COc1ccc2c(c1)CCC(CN1CCN(c3ccccn3)CC1)C2 (stereo unspecified) | 32.1 nM | 358 nM | 1250 nM | – | – | <10% | – | – | – | –
10 | Clc1ccccc1[C@H]1CC[C@@H](N2CCN(c3ccccn3)CC2)CC1 | 85.1 nM | 1090 nM | 150 nM | 13 | 1.8 | <10% | – | – | – | –
11 | COc1cccc([C@H]2CC[C@@H](NCCOc3ccccn3)CC2)c1 | 23.5 nM | 7.71 nM | – | – | – | <10% | – | 373 nM | 783 nM | > 850 nM
12 | Cc1ccccc1[C@H]1CC[C@H](N2CCN(c3ccccn3)CC2)CC1 | 9.04 nM | 30.7 nM | 29.6 nM | 3.4 | 3.3 | <10% | – | – | – | –
13 | c1ccc([C@H]2CC[C@@H](N3CCN(c4ccccn4)CC3)CC2)cc1 | 49.2 nM | 802 nM | 62 nM | 16 | 1.3 | <10% | – | – | – | –
14 | Cc1cccc(C)c1C1=CCC(N2CCN(c3ccccn3)CC2)CC1 (racemic) | 46.7 nM | 177 nM | 113 nM | 3.8 | 2.4 | <10% | – | – | – | –
15 | CC(C)=CCN1CC[C@]2(C)c3cc(O)ccc3C[C@H]1[C@H]2C [(+)-PENTAZOCINE] | > 10 nM | – | 1860 nM | – | – | <10% | 86900 nM | – | – | –
16 | Cc1cccc(C)c1[C@H]1CC[C@@H](N2CCN(c3ccccn3)CC2)CC1 | 33.1 nM | 6.32 nM | 60.2 nM | 0.2 | 1.8 | <10% | – | – | – | –
17 | Fc1cccc(F)c1[C@H]1CC[C@@H](N2CCN(c3ccccn3)CC2)CC1 | 140 nM | 5170 nM | 440 nM | 37 | 3 | <10% | 37300 nM | – | – | –
18 | Cc1ccccc1[C@H]1CC[C@@H](N2CCN(c3ccccn3)CC2)CC1 | 5 nM | 1000 nM | 71 nM | 200 | 14 | <10% | 38000 nM | – | – | –
19 | COc1cccc([C@H]2CC[C@@H](N3CCN(c4ccccn4)CC3)CC2)c1 | 45.4 nM | 178 nM | 36.1 nM | – | – | <10% | – | 815 nM | > 850 nM | 783 nM
20 | COc1cccc([C@H]2CC[C@@H](N3CCN(c4ccccc4)CC3)CC2)c1 | 1710 nM | – | – | – | – | <10% | – | 183 nM | 2380 nM | 2250 nM
21 | c1ccc([C@H]2CC[C@H](N3CCN(c4ccccn4)CC3)CC2)cc1 | 16.8 nM | 104 nM | 26.9 nM | 6 | 1.6 | <10% | – | – | – | –
22 | COc1cccc(OC)c1[C@H]1CC[C@H](N2CCN(c3ccccn3)CC2)CC1 | 7 nM | 215 nM | 25 nM | 31 | 3.6 | <10% | – | – | – | –
23 | COc1cccc(C2=CCC(N3CCN(c4ccccc4)CC3)CC2)c1 (stereo unspecified) | 460 nM | – | – | – | – | <10% | – | – | – | –
24 | CC(C(O)c1ccc(O)cc1)N1CCC(Cc2ccccc2)CC1 (racemic) [IFENPRODIL] | 16.4 nM | – | 2.3 nM | – | – | <10% | 25800 nM | – | – | –
25 | COc1cccc([C@H]2CC[C@@H](N3CCN(c4cccc5ccccc45)CC3)CC2)c1 | 16.7 nM | 240 nM | – | – | – | <10% | – | 74 nM | 1310 nM | 5540 nM
